# Measurements collected from several papers.
# Target: Tyrosine-protein kinase ABL2 (ABL2, Homo sapiens, UniProt P42684)
Structure (SMILES),assay,setting,measurement,value
C#Cc1n[nH]c2c(-c3cn([C@@H](C)c4ccccc4)c(=O)[nH]c3=O)cc(F)cc12,"enzyme activity, inhibitor",0.1 µM,inhibition,2.4%
Cn1cc(-c2cccc(N3CCc4c(sc5c4CC(C)(C)C5)C3=O)c2CO)cc(Nc2ccncn2)c1=O,"enzyme activity, inhibitor",1 µM,inhibition,4%
CC(C)(C)c1cc(C=C(C#N)C#N)cc(Br)c1O,"enzyme activity, inhibitor",0.5 µM,remaining activity,57.1%
Nc1ncc(-c2nc(N3CCOCC3)nc(N3CCOCC3)n2)c(C(F)F)n1,"binding, competition with immobilised ligand",10 µM,remaining binding,99%
Cc1nn(C)cc1-c1nc2c(N3CCN(Cc4ccc(Cl)cc4)CC3)c(Cl)cnc2[nH]1,"binding, competition with immobilised ligand",1 µM,remaining binding,100%
Cn1cc(-c2cc(F)cc(N3CCn4c(cc5c4CCCC5)C3=O)c2CO)cc(Nc2ccc(N3CCN(C4COC4)CC3)cn2)c1=O,"enzyme activity, inhibitor",0.1 µM,inhibition,11%
Cn1cncc1[C@](O)(COc1ccc(C#N)cc1-c1ccc(OC(F)(F)F)cc1)c1ccc(C#N)cc1,"cell-free assay, competition with immobilised ligand",1 µM,remaining binding,83%
COc1ncccc1-c1cnn2ccc(N3CCN(C(=O)OC(C)C)CC3)nc12,"binding, competition with immobilised ligand",1 µM,remaining binding,100%
C#Cc1n[nH]c2c(-c3cn([C@@H](C)c4ccccn4)c(=O)[nH]c3=O)cc(F)cc12,"enzyme activity, inhibitor",0.1 µM,inhibition,5.9%
O=c1[nH]c2ccccc2n1C1CCN(Cc2ccc(-c3[nH]c4cc5ncnc5cc4nc3-c3ccccc3)cc2)CC1,cell-free assay,0.5 µM,remaining signal,96.8%
COc1cc(Nc2ncc(F)c(Nc3ccc4c(n3)NC(=O)C(C)(C)O4)n2)cc(OC)c1OC,"binding, competition with immobilised ligand",10 µM,inhibition,77%
